The values that follow come from ChEMBL document CHEMBL1142716, “2-Hydroxy-4,6-diamino-[1,3,5]triazines: a novel class of VEGF-R2 (KDR) tyrosine kinase inhibitors” (J Med Chem, 2005).

Assay [1] addresses T1, Insulin receptor (Homo sapiens, UniProt P06213). Briefly: Inhibition of human Insulin receptor expressed in CHO cells. It counts as cell-based. Summed up: (§1)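 Cell-based counterscreen for growth-factor-induced p42/44 MAP kinase phosphorylation through EGFR, insulin receptor or FGFR-1. Cells were grown, treated and fixed in 96-well plates, and phosphorylation was read by phospho-specific ELISA.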

For assay [2], the species on record is Rattus norvegicus. Briefly: Total tube length (arbitrary units) of aortic rings was measured by aortic ring assay in rat at 0.3 uM concentration of the compound. The format is functional, Aorta. The method, boiled down:
(§2)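 Rings cut from rat aorta were embedded in collagen gels containing 5 ng/mL VEGF and cultured for 7 days with test compound. The total length of capillary-like sprouts growing out from each ring was measured in arbitrary units and reported with SEM.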

Assay [3] can be described thus: Inhibition of fibroblast growth factor receptor 1.
Assay [4] concerns the target T2, Epidermal growth factor receptor (Homo sapiens, UniProt P00533). Briefly: Inhibition of human epidermal growth factor receptor. The method, boiled down: (§3)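 Cell-based counterscreen. Cells were grown, treated with compound and fixed in wells. EGF-R-induced phosphorylation of MAP kinase was then read directly by a phosphorylation-specific ELISA.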
Assay [5] has as its target Platelet-derived growth factor receptor (Homo sapiens, UniProt P09619+P16234). Briefly: Inhibition of PDGF-R2 tyrosine kinase. The format is protein-complex assay.
The target of assay [6] is T1, Insulin receptor. Briefly: Inhibition of beta IRK tyrosine kinase.
Assay [7] concerns the target T3, Vascular endothelial growth factor receptor 2 (Homo sapiens, UniProt P35968). Briefly: Inhibition of KDR-induced MAP kinase autophosphorylation assay in HUVEC cells. The format is functional, cell-based. The method, boiled down:
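Low-passage HUVECs (passage 3-12) were grown to confluence, serum-starved, treated with compound or DMSO, then stimulated with VEGF. Cells were lysed, run on SDS-PAGE and immunoblotted quantitatively with a phospho-p42/44 MAP kinase (pERK1/2) antibody. Inhibition is expressed as a percent of VEGF-stimulated phosphorylation in DMSO controls. IC50 values are the mean of three independent experiments.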

The subject of the next assay is HUVEC. Briefly: Inhibitory concentration against HUVEC cells. Conditions: Homo sapiens. It counts as functional, cell-based.
The target of assay [8] is Fibroblast growth factor receptor 1 (Mus musculus, UniProt P16092). Briefly: Inhibition of mouse Fibroblast growth factor receptor 1 expressed in NIH 3T3 fibroblasts. Summed up: as §1
Assay [9] has as its target T3, Vascular endothelial growth factor receptor 2. Briefly: In vitro inhibition of Vascular endothelial growth factor receptor 2 at 10 uM ATP.
The next assay deals with Angiopoietin-1 receptor (Homo sapiens, UniProt Q02763). Briefly: Inhibition of tyrosine protein kinase receptor TIE-2.
The species named for assay [10] is Rattus norvegicus. Briefly: Total tube length (arbitrary units) of aortic rings was measured by aortic ring assay in rat at 30 uM concentration of the compound. It counts as functional, Aorta. Summed up: as §2
Assay [11] has as its target Macrophage colony-stimulating factor 1 receptor (Homo sapiens, UniProt P07333). Briefly: Inhibition of c-fms tyrosine kinase.
For assay [12], the species on record is Rattus norvegicus. Briefly: Total tube length (arbitrary units) of aortic rings was measured by aortic ring assay in rat at 3 uM concentration of the compound. The format is functional, Aorta. Summed up:
as §2

Assay [13] can be described thus: Inhibition of c-Src tyrosine kinase.
The target of assay [14] is T2, Epidermal growth factor receptor. Briefly: Inhibition of human Epidermal growth factor receptor expressed in A431. Summed up: as §3
The nature of assay [15]: Inhibition of Fibroblast growth factor receptor 1.

Sequence of Fibroblast growth factor receptor 1 (P16092 whole entry): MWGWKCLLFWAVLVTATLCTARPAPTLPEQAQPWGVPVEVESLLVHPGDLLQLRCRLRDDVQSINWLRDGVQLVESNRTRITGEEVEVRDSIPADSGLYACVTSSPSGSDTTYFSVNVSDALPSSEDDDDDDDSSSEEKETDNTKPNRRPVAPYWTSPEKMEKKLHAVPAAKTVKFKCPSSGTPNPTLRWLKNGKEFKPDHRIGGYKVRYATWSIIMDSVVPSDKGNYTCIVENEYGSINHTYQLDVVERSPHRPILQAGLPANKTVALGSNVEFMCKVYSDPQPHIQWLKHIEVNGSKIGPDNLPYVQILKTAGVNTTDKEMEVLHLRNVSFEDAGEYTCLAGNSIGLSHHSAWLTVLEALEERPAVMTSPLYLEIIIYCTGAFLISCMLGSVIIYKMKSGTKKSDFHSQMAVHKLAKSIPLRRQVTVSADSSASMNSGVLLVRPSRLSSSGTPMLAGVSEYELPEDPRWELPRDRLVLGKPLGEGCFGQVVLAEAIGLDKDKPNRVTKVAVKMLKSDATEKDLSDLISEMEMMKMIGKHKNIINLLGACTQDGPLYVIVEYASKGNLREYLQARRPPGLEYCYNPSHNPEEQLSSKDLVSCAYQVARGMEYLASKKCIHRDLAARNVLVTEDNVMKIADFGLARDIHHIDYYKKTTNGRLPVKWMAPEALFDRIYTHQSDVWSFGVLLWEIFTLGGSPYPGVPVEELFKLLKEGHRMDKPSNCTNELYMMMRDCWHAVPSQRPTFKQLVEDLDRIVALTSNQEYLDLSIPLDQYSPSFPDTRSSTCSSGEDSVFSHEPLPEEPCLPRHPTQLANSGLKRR
Sequence of Angiopoietin-1 receptor (Q02763 whole entry): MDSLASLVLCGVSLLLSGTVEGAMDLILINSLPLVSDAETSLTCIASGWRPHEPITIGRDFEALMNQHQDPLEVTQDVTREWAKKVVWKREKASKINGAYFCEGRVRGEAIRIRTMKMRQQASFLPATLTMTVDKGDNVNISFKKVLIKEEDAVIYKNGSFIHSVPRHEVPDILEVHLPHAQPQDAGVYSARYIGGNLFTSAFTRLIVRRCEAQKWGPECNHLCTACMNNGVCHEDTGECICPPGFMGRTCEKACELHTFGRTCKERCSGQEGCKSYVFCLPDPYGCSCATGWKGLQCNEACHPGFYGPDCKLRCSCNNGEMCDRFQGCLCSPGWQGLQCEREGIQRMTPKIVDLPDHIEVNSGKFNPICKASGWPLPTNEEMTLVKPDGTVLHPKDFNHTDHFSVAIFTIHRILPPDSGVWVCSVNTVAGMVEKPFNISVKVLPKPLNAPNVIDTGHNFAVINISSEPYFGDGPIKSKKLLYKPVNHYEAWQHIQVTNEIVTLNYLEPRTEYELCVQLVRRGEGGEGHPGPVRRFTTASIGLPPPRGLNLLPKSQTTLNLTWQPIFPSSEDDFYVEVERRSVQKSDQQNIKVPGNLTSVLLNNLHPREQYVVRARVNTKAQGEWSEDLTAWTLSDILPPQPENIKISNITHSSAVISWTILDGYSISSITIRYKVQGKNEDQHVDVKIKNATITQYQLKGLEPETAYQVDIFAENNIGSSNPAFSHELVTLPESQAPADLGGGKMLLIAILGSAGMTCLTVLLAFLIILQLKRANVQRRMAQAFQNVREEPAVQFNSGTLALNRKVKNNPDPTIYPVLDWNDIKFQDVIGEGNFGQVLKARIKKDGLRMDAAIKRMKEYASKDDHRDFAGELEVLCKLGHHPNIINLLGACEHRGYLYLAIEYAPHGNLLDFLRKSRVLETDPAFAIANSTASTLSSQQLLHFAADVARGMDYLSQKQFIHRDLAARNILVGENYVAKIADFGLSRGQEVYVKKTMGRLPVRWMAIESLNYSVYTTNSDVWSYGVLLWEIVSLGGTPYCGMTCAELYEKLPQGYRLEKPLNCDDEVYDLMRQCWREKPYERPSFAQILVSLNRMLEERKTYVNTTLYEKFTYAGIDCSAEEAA
T3 sequence (P35968 whole entry): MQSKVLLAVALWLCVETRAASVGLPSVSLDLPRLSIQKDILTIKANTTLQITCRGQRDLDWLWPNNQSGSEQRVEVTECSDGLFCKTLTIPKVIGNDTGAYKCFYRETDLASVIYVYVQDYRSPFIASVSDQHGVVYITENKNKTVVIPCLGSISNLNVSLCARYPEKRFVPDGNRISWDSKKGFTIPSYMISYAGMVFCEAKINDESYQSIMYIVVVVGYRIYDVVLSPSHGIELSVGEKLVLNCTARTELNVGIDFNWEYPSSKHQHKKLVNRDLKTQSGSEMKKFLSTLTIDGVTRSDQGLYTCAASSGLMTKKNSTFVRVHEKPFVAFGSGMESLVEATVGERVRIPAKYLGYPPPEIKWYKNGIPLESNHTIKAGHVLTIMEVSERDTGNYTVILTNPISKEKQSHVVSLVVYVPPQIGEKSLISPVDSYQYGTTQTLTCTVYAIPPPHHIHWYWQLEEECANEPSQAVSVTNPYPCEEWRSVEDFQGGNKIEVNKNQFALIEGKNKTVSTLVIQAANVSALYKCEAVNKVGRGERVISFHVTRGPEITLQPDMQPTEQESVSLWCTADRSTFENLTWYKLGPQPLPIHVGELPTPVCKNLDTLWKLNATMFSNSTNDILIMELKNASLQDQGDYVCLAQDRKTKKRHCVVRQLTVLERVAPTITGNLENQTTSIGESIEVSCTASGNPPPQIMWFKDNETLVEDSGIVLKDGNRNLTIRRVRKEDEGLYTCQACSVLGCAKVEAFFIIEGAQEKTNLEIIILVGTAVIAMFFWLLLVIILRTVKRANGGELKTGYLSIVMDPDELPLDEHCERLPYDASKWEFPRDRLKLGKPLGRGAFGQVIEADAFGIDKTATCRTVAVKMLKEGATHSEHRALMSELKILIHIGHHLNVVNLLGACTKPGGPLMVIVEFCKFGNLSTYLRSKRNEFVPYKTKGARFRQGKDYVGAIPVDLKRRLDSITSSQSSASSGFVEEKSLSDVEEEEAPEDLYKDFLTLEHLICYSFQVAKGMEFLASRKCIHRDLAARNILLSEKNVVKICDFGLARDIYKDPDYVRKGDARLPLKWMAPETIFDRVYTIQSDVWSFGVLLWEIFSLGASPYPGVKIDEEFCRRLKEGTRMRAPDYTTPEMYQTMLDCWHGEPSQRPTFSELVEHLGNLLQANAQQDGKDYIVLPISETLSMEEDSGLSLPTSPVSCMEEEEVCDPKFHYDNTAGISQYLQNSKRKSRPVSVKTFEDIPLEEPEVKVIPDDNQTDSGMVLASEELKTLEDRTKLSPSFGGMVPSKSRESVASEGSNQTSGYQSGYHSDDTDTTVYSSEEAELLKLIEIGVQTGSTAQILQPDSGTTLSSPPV
Sequence of Macrophage colony-stimulating factor 1 receptor (P07333 whole entry): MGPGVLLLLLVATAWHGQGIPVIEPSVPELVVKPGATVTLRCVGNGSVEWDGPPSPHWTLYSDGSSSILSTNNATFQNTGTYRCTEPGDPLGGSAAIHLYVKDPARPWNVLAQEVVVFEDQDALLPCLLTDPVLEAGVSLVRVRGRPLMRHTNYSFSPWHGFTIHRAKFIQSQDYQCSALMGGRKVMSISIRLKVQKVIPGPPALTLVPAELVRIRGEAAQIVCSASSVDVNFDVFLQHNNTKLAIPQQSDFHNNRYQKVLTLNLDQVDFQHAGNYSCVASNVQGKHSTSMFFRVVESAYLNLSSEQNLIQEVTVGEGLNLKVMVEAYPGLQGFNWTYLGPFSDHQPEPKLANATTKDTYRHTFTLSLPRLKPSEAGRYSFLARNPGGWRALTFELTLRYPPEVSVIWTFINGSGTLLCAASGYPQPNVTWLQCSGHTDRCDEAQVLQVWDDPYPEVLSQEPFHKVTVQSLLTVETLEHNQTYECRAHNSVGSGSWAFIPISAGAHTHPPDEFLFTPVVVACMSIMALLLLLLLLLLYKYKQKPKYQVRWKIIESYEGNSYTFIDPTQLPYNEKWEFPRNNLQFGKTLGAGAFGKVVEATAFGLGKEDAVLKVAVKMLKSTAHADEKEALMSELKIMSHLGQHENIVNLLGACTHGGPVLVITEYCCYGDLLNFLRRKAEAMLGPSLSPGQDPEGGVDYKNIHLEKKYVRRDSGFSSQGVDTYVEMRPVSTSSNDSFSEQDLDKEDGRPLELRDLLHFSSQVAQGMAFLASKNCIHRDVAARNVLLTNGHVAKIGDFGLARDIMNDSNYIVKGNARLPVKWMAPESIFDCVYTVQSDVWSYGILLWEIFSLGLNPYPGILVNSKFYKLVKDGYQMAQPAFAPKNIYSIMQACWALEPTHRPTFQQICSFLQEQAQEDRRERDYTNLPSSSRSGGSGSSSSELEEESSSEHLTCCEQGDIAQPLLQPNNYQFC

With `CC(C)N(Cc1ccccc1)c1nc(O)nc(Nc2ccc3ncsc3c2)n1`, the concentration for half-maximal inhibition (IC50) on Insulin receptor [1] is greater than 10 µM; in assay [3], greater than 12.5 µM; in [4], greater than 10 µM; in assay [5], greater than 12.5 µM; at Insulin receptor [6], 11 µM; in assay [7], 0.28 µM. In addition, the IC50 is 0.28 µM in the assay on HUVEC; greater than 10 µM in [8]; 0.018 µM in assay [9]; 0.18 µM against Angiopoietin-1 receptor; greater than 12.5 µM in assay [11]; greater than 12.5 µM in assay [13]. Further, the Activity amounted to 1503 in the assay filed under Rattus norvegicus [2], 36.3 in the assay listed under Rattus norvegicus [10] and 348 in the assay filed under Rattus norvegicus [12].

Turning to `CC(C)(Nc1nc(Cl)nc(Nc2ccc3ncsc3c2)n1)c1ccccc1`, the IC50 worked out at 1.08 µM in [7] and 5.5 µM in [9].

Turning to `CN(Cc1ccccc1)c1nc(O)nc(Nc2ccc3ncsc3c2)n1`, the IC50 in assay [7] was found to be 2.4 µM; in assay [9], 0.32 µM.

Regarding `CC(C)(Nc1nc(NO)nc(Nc2ccc3ncsc3c2)n1)c1ccccc1`, the IC50 against Insulin receptor [1] was greater than 10 µM; in assay [3] it was 1.8 µM; in [5], 3.9 µM; on Insulin receptor [6] it was 0.42 µM; in assay [7] it was 0.84 µM; in [14], greater than 10 µM. For the same compound, the IC50 in assay [8] was greater than 10 µM; in [9], 0.04 µM; against Angiopoietin-1 receptor it was 0.7 µM; in assay [11], 14 µM; in assay [13], 1.8 µM.

`CC(C)(Nc1nc(O)nc(Nc2ccc3[nH]cnc3c2)n1)c1ccccc1`: the values for the IC50 in assay [7] and in assay [9] were greater than 20 µM and 0.24 µM, respectively.

Take `Oc1nc(NCc2ccccc2)nc(Nc2ccc3ncsc3c2)n1`: the IC50 in assay [7] is greater than 30 µM; in assay [9], 2 µM.

Consider `COc1nc(Nc2ccc3ncsc3c2)nc(NC(C)(C)c2ccccc2)n1`, for which the IC50 in assay [7] is greater than 30 µM; in assay [9] it was 6.1 µM.

For `CCN(Cc1ccccc1)c1nc(O)nc(Nc2ccc3ncsc3c2)n1`, the IC50 was greater than 10 µM against Insulin receptor [1]; greater than 12.5 µM in assay [15]; 2.5 µM in assay [5]; 4 µM on Insulin receptor [6]; 0.6 µM in assay [7]; greater than 10 µM in assay [14]. The IC50 in assay [8] is greater than 10 µM; in assay [9], 0.049 µM; at Angiopoietin-1 receptor, 0.4 µM; in assay [11], 4.3 µM; in [13], 3.1 µM.

For the compound `CC(C)(Nc1nc(O)nc(Nc2ccc3ncsc3c2)n1)c1ccccc1`, the IC50 at Insulin receptor [1] was greater than 10 µM; in assay [3], greater than 12.5 µM; in assay [5], 8 µM; at Insulin receptor [6] it was 0.55 µM; in assay [7], 0.4 µM; in [14], greater than 10 µM. The IC50 was greater than 10 µM in [8]; 0.035 µM in assay [9]; 1 µM against Angiopoietin-1 receptor; greater than 12.5 µM in [11]; 4.3 µM in [13].

Usually IC50 stands for the midpoint of a concentration-inhibition curve. Low values mean greater potency, high ones weaker potency.
